Results reported in ChEMBL document CHEMBL2046306, “Synthesis of 6-substituted 9-methoxy-11H-indeno[1,2-c]quinoline-11-one derivatives as potential anticancer agents” (Bioorg Med Chem, 2012).

Key:
MCF7 = experiment: Antiproliferative activity against human MCF7 cells assessed as growth at 100 uM after 48 hrs by alamar blue assay; type: functional; details: MCF7, 48 h, read-out: Activity
In short: (§1)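 Single-dose prescreen in a three-line NCI panel (NCI-H460, MCF7, SF-268). Cells were inoculated and preincubated on microtiter plates, then exposed to test agent at 100 μM for 48 h. Alamar blue end-point. Growth is expressed as percent of untreated control cells.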

SF-268 = experiment: Antiproliferative activity against human SF268 cells assessed as growth at 100 uM after 48 hrs by alamar blue assay; type: functional; details: SF-268, 48 h, read-out: Activity; in short: as §1
NCI-H460 [1] = experiment: Antiproliferative activity against human NCI-H460 cells assessed as growth at 100 uM after 48 hrs by alamar blue assay; type: functional; details: NCI-H460, 48 h, read-out: Activity; in short: as §1
A549 = experiment: Growth inhibition of human A549 cells after 48 hrs by sulforhodamine B assay; type: functional, cell-based; details: A549, 48 h
In short: (§2)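 NCI 60-line screen. Cells grown in RPMI 1640 with 5% FBS and 2 mM L-glutamine, seeded at 5000–40,000 cells/well, preincubated 24 h at 37 °C. Five 10-fold dilutions added, highest well concentration 10E-4 M. Incubated 48 h in 5% CO₂ at 100% humidity. Sulforhodamine B read-out by optical density; GI50 taken from dose-response curves versus control.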

DU-145 = experiment: Growth inhibition of human DU145 cells after 48 hrs by sulforhodamine B assay; type: functional; details: DU-145, 48 h; in short: as §2
CCRF-CEM = experiment: Growth inhibition of human CCRF-CEM cells after 48 hrs by sulforhodamine B assay; type: functional; in short: as §2
SR = experiment: Growth inhibition of human SR cells after 48 hrs by sulforhodamine B assay; type: functional
In short: (§3)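 NCI 60-line screen. Cells grown in RPMI 1640 with 5% FBS and 2 mM L-glutamine, seeded at 5000-40,000 cells/well and preincubated 24 h at 37 °C. Compounds added at five 10-fold dilutions, highest well concentration 10E-4 M. Exposure 48 h in 5% CO2 at 100% humidity. Endpoint is sulforhodamine B with optical density read-out. GI50 is the concentration giving 50% growth inhibition versus control.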

IGROV-1 = experiment: Growth inhibition of human IGROV1 cells after 48 hrs by sulforhodamine B assay; type: functional; details: IGROV-1, 48 h; in short: as §2
SK-MEL-5 = experiment: Growth inhibition of human SK-MEL-5 cells after 48 hrs by sulforhodamine B assay; type: functional; details: SK-MEL-5, 48 h; in short: as §3
[2] = Growth inhibition of human Hs 578T cells after 48 hrs by sulforhodamine B assay; type: functional; in short: as §2
U-251 = experiment: Growth inhibition of human U251 cells after 48 hrs by sulforhodamine B assay; type: functional; details: U-251, 48 h; in short: as §3
RXF 393 = experiment: Growth inhibition of human RXF393 cells after 48 hrs by sulforhodamine B assay; type: functional; details: RXF 393, 48 h; in short: as §3
HCT-116 = experiment: Growth inhibition of human HCT116 cells after 48 hrs by sulforhodamine B assay; type: functional; details: HCT-116, 48 h; in short: as §2
NCI-H460 [3] = experiment: Growth inhibition of human NCI-H460 cells after 48 hrs by sulforhodamine B assay; type: functional; details: NCI-H460, 48 h; in short: as §2

Row | SMILES | growth at 100 µM (MCF7) [%] | growth at 100 µM (SF-268) [%] | growth at 100 µM (NCI-H460 [1]) [%] | IC50 (A549) [µM] | GI50 (A549) [µM] | GI50 (DU-145) [µM] | GI50 (CCRF-CEM) [µM] | GI50 (SR) [µM] | GI50 (IGROV-1) [µM] | GI50 (SK-MEL-5) [µM] | GI50 [2] [µM] | GI50 (U-251) [µM] | GI50 (RXF 393) [µM] | GI50 (HCT-116) [µM] | GI50 (NCI-H460 [3]) [µM]
1 | CO/N=C1/c2cc(OC)ccc2-c2c(Nc3cccc(/C(C)=N/OC)c3)nc3ccccc3c21 | 80 | 92 | 82 | – | – | – | – | – | – | – | – | – | – | – | –
2 | CN(C)CCCOc1ccc(-c2nc3ccc(OCCCN(C)C)cc3c3c2-c2ccc(OCCCN(C)C)cc2C3=O)cc1 | – | – | – | 0.68 | – | – | – | – | – | – | – | – | – | – | –
3 | COc1ccc2c(c1)C(=O)c1c-2c(Nc2ccc(C(C)=O)cc2)nc2ccccc12 | 61 | 11 | 18 | – | 39.8 | 39.8 | 39.8 | 39.8 | 39.8 | 39.8 | 39.8 | 39.8 | 39.8 | 39.8 | –
4 | COc1ccc2c(c1)C(=O)c1c-2c(Nc2ccc(Cl)cc2)nc2ccccc12 | 96 | 42 | 10 | – | 15.1 | 15.1 | 15.1 | 15.1 | 15.1 | 15.1 | 15.1 | 15.1 | 15.1 | 15.1 | –
5 | COc1ccc2c(c1)/C(=N\OC(C)=O)c1c-2c(Nc2ccc(/C(C)=N/OC(C)=O)cc2)nc2ccccc12 | 24 | 36 | 37 | – | 52.5 | 52.5 | 52.5 | 52.5 | 52.5 | 52.5 | 52.5 | 52.5 | 52.5 | 52.5 | –
6 | COc1ccc2c(c1)/C(=N\OC(C)=O)c1c-2c(Nc2cccc(/C(C)=N/OC(C)=O)c2)nc2ccccc12 | 32 | 43 | 96 | – | 53.7 | 53.7 | 53.7 | 53.7 | 53.7 | 53.7 | 53.7 | 53.7 | 53.7 | 53.7 | –
7 | COc1ccc2c(c1)C(=O)c1c-2c(Nc2ccc(F)c(F)c2)nc2ccccc12 | 106 | 69 | 96 | – | – | – | – | – | – | – | – | – | – | – | –
8 | COc1ccc2c(c1)/C(=N\O)c1c-2c(Nc2cccc(/C(C)=N/O)c2)nc2ccccc12 | 84 | 66 | 11 | – | 28.2 | 28.2 | 28.2 | 28.2 | 28.2 | 28.2 | 28.2 | 28.2 | 28.2 | 28.2 | –
9 | COc1ccc2c(c1)/C(=N\OCCCN)c1c-2c(N2CCNCC2)nc2ccccc12 | – | – | – | 0.64 | – | – | – | – | – | – | – | – | – | – | –
10 | COc1ccc2c(c1)C(=O)c1c-2c(Nc2cccc(C(C)=O)c2)nc2ccccc12 | 17 | 7 | 0 | – | 17.7 | 11.8 | 12.9 | 21.4 | 3.63 | 5.25 | 3.16 | 3.09 | 9.77 | 2.63 | 23.5
11 | COc1ccc2c(c1)C(=O)c1c-2c(NCCN(C)C)nc2ccccc12 | 0 | 6 | 0 | – | 3.47 | 3.47 | 3.47 | 3.47 | 3.47 | 3.47 | 3.47 | 3.47 | 3.47 | 3.47 | –
12 | COc1ccc(Nc2nc3ccccc3c3c2-c2ccc(OC)cc2C3=O)c(OC)c1 | 103 | 107 | 110 | – | – | – | – | – | – | – | – | – | – | – | –
13 | COc1cccc(Nc2nc3ccccc3c3c2-c2ccc(OC)cc2C3=O)c1 | 79 | 87 | 83 | – | – | – | – | – | – | – | – | – | – | – | –
14 | COc1ccc2c(c1)C(=O)c1c-2c(Nc2ccc(OC)c(OC)c2)nc2ccccc12 | 90 | 41 | 68 | – | – | – | – | – | – | – | – | – | – | – | –
15 | CO/N=C1/c2cc(OC)ccc2-c2c(Nc3ccc(/C(C)=N/OC)cc3)nc3ccccc3c21 | 89 | 108 | 112 | – | – | – | – | – | – | – | – | – | – | – | –
16 | COc1ccc2c(c1)/C(=N\O)c1c-2c(Nc2ccc(/C(C)=N/O)cc2)nc2ccccc12 | 1 | 2 | 0 | – | 1.45 | 2.04 | 4.17 | 1.48 | 15.1 | 3.8 | 7.08 | 2.29 | < 0.01 | 1.48 | 29.5
17 | COc1ccc2c(c1)C(=O)c1c-2c(Nc2ccc(F)cc2F)nc2ccccc12 | 99 | 68 | 96 | – | – | – | – | – | – | – | – | – | – | – | –
18 | COc1ccc(Nc2nc3ccccc3c3c2-c2ccc(OC)cc2C3=O)cc1 | 74 | 65 | 69 | – | – | – | – | – | – | – | – | – | – | – | –
